From ChEMBL document CHEMBL1122632, “Synthesis and antitumor activity of cis-dichloroplatinum (II)-N-aminated nucleoside complexes” (J Med Chem, 1984)
Converted amounts (≈) assume the structure as drawn. “And” between values parts separate entries of the source, which are not always exact repeats. Equal entries are not always repeated. One block for each compound: values may come before it.

Key:
L1210 [1] = assay: Median survival time (MST) of mice bearing L1210 cells was determined at a dose of 114 mg/kg x 2 days administered ip.; format: functional, Mus musculus
In short: (§1)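 (BALB/c x DBA/2)F1 mice, 20 g, implanted ip with 10^4 L1210 cells. Test samples in saline (0.2 mL) given ip on days 1 and 5 after tumor inoculation; doses above 100 mg/kg homogenized with Nikkol (7 times by weight) as vehicle. Activity from median survival time of treated group versus control group (T/C).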

L1210 [2] = assay: Ratio of median survival time of the mice bearing L1210 cells in treated(T) vs. control(C) at a dose of 114 mg/kg x 2 days; format: functional, Mus musculus; in short: as §1
L1210 [3] = assay: In vitro inhibitory effect on growth of L1210 cells; (10E-6); format: functional, cell-based; settings: Mus musculus
In short: (§2)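 L1210 cells (10^5 in 1 mL) were grown in RPMI 1640 with 10% FCS and kanamycin, at 37 °C in CO2, for 48 h. Compounds were heated at 110 °C for 8 h, dissolved in medium and tested at ≥6 concentrations. Viability was scored by 0.17% Trypan blue exclusion against drug-free controls. IC50 was the concentration halving living cell number, taken from the log-probit dose-response curve.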

L1210 [4] = assay: Median survival time (MST) of mice bearing L1210 cells was determined at a dose of 2 mg/kg x 2 days administered ip.; format: functional, Mus musculus; in short: as §1
L1210 [5] = assay: Ratio of median survival time of the mice bearing L1210 cells in treated(T) vs. control(C) at a dose of 2 mg/kg x 2 days; format: functional, Mus musculus; in short: as §1
L1210 [6] = assay: In vitro inhibition of L1210 (murine leukemia) cell growth.; format: functional, cell-based, Mus musculus; settings: Mus musculus, L1210; read-out: IC50; in short: as §2
L1210 [7] = assay: Ratio of median survival time of the mice bearing L1210 cells in treated(T) vs. control(C) at a dose of 112 mg/kg x 2 days; format: functional, Mus musculus; in short: as §1
L1210 [8] = assay: Ratio of median survival time of the mice bearing L1210 cells in treated(T) vs. control(C) at a dose of 30 mg/kg x 2 days; format: functional, Mus musculus; in short: as §1
L1210 [9] = assay: In vitro inhibitory effect on growth of L1210 cells; 1.5*10e-3; format: functional, cell-based; settings: Mus musculus; in short: as §2
L1210 [10] = assay: Median survival time (MST) of mice bearing L1210 cells was determined at a dose of 2 mg/kg x 2 days administered ip; Toxic.; format: functional, organism-based; parameters: dose 2 mg/kg; settings: Mus musculus
In short: (§3)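 (BALB/c × DBA/2)F1 mice (20 g) were implanted ip with 10^4 L1210 cells. Compounds in saline (0.2 mL) were given ip on days 1 and 5; doses above 100 mg/kg were homogenized with Nikkol (7× by weight). Activity was scored as median survival time of treated mice and expressed as T/C, the ratio of treated to control median survival time.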

L1210 [11] = assay: Median survival time (MST) of mice bearing L1210 cells was determined at a dose of 59 mg/kg x 2 days administered ip; Toxic.; format: functional, organism-based; parameters: dose 59 mg/kg; settings: Mus musculus; in short: as §3
Mus musculus [12] = assay: Blood urea nitrogen values in ICR mice after intraperitoneal administration at an equivalent molar dose of the LD50 of […](13 mg/kg) on day 3; format: functional, organism-based
In short: (§4)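 ICR mice (25-30 weeks, 39 ± 4 g), 5-6 per group, given one ip dose of 0.043 mmol/kg, equimolar to 13 mg/kg cis-DDP. On days 3, 6 and 9, blood was drawn from the heart under ether anesthesia and stored frozen. BUN was measured later by a modified urease indophenol method. Results are mean ± SD, mg/100 mL blood, compared with untreated controls.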

Mus musculus [13] = assay: Blood urea nitrogen values in ICR mice after intraperitoneal administration at an equivalent molar dose of the LD50 of […](13 mg/kg) on day 6; format: functional, organism-based; in short: as §4
L1210 [14] = assay: Median survival time (MST) of mice bearing L1210 cells was determined at a dose of 300 mg/kg x 2 days administered ip; Toxic; format: functional, organism-based; parameters: dose 300 mg/kg; settings: Mus musculus; in short: as §3
L1210 [15] = assay: Median survival time (MST) of mice bearing L1210 cells was determined at a dose of 200 mg/kg x 2 days administered ip.; format: functional, organism-based; parameters: dose 200 mg/kg; settings: Mus musculus; in short: as §3
Mus musculus [16] = assay: Effect on kidney weight in ICR mice was determined after intraperitoneal administration on day 9; format: functional, organism-based
In short: (§5)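 ICR mice (25-30 weeks, 39 ± 4 g), 5-6 per group, given one ip dose of 0.043 mmol/kg, equimolar to 13 mg/kg cis-DDP. Body and kidney weights were taken on days 3, 6 and 9 and compared with untreated controls. Weights are paired, mean ± SD.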

Mus musculus [17] = assay: Effect on kidney weight in ICR mice was determined after intraperitoneal administration on day 3; format: functional, organism-based; in short: as §5
Mus musculus [18] = assay: Effect on body weight in ICR mice was determined after intraperitoneal administration on day 9; format: functional, organism-based; in short: as §5
L1210 [19] = assay: Median survival time (MST) of mice bearing L1210 cells was determined at a dose of 10 mg/kg x 2 days administered ip.; format: functional, organism-based; parameters: dose 10 mg/kg; settings: Mus musculus; in short: as §3
L1210 [20] = assay: Ratio of median survival time of the mice bearing L1210 cells in treated(T) vs. control(C) at a dose of 100 mg/kg x 2 days; format: functional, organism-based; parameters: dose 100 mg/kg; settings: Mus musculus; in short: as §3
L1210 [21] = assay: Median survival time (MST) of mice bearing L1210 cells was determined at a dose of 50 mg/kg x 2 days administered ip.; format: functional, organism-based; parameters: dose 50 mg/kg; settings: Mus musculus; in short: as §3
Mus musculus [22] = assay: Blood urea nitrogen values in ICR mice after intraperitoneal administration at an equivalent molar dose of the LD50 of […](13 mg/kg) on day 9; format: functional, organism-based; in short: as §4
Mus musculus [23] = assay: Effect on body weight in ICR mice was determined after intraperitoneal administration on day 3; format: functional, organism-based; in short: as §5
L1210 [24] = assay: Ratio of median survival time of the mice bearing L1210 cells in treated(T) vs. control(C) at a dose of 50 mg/kg x 2 days; format: functional, organism-based; parameters: dose 50 mg/kg; settings: Mus musculus; in short: as §3
L1210 [25] = assay: Ratio of median survival time of the mice bearing L1210 cells in treated(T) vs. control(C) at a dose of 200 mg/kg x 2 days; format: functional, organism-based; parameters: dose 200 mg/kg; settings: Mus musculus; in short: as §3
L1210 [26] = assay: Median survival time (MST) of mice bearing L1210 cells was determined at a dose of 25 mg/kg x 2 days administered ip.; format: functional, organism-based; parameters: dose 25 mg/kg; settings: Mus musculus; in short: as §3
L1210 [27] = assay: Ratio of median survival time of the mice bearing L1210 cells in treated(T) vs. control(C) at a dose of 10 mg/kg x 2 days; format: functional, organism-based; parameters: dose 10 mg/kg; settings: Mus musculus; in short: as §3
L1210 [28] = assay: Median survival time (MST) of mice bearing L1210 cells was determined at a dose of 100 mg/kg x 2 days administered ip.; format: functional, organism-based; parameters: dose 100 mg/kg; settings: Mus musculus; in short: as §3
L1210 [29] = assay: Ratio of median survival time of the mice bearing L1210 cells in treated(T) vs. control(C) at a dose of 25 mg/kg x 2 days; format: functional, organism-based; parameters: dose 25 mg/kg; settings: Mus musculus; in short: as §3
Mus musculus [30] = assay: Effect on body weight in ICR mice was determined after intraperitoneal administration on day 6; format: functional, organism-based; in short: as §5
Mus musculus [31] = assay: Effect on kidney weight in ICR mice was determined after intraperitoneal administration on day 6; format: functional, organism-based; in short: as §5
L1210 [32] = assay: Median survival time (MST) of mice bearing L1210 cells was determined at a dose of 115 mg/kg x 2 days administered ip; Toxic.; format: functional, organism-based; parameters: dose 115 mg/kg; settings: Mus musculus; in short: as §3

Compound: N=c1c2ccn(C3O[C@H](CO)[C@@H](O)[C@H]3O)c2ncn1N (stereo partly drawn)
MST (L1210 [1]): 9.5 days | T/C (L1210 [2]): 95% | IC50 (L1210 [3]): 8.5 µM | MST (L1210 [4]): 11 days | T/C (L1210 [5]): 110% | IC50 (L1210 [6]): 2.7 µg/mL (≈ 9.6 µM)

IC50 (L1210 [6]): 400 µg/mL and 1.36 mM
Compound: N=c1ccn([C@@H]2O[C@H](CO)[C@@H](O)[C@H]2O)c(=O)n1N

Compound: N=c1ccn([C@@H]2O[C@H](CO)[C@@H](O)[C@@H]2O)c(=O)n1N
T/C (L1210 [7]): 100% | MST (L1210 [1]): 10 days | T/C (L1210 [8]): 95% | IC50 (L1210 [9]): 1530 µM | MST (L1210 [4]): 9.5 days | IC50 (L1210 [6]): 45 µg/mL (≈ 174 µM)

IC50 (L1210 [6]): 2000 µg/mL and 7.18 mM
Compound: N=c1ccn([C@H]2C[C@H](O)[C@@H](CO)O2)c(=O)n1N

Compound: 3-amino-2'-deoxycytidine hydrochloridecis-DDP
MST (L1210 [10]): Toxic | MST (L1210 [11]): Toxic

Compound: 3-amino-2'-deoxycytidine-dichloroplatinum (II)
Blood urea nitrogen (Mus musculus [12]): 27.2 mg 100ml-1 | Blood urea nitrogen (Mus musculus [13]): 28 mg 100ml-1 | MST (L1210 [14]): Toxic | MST (L1210 [15]): 8.5 days | Kidney weight (Mus musculus [16]): 634 | Kidney weight (Mus musculus [17]): 626 | Body weight (Mus musculus [18]): 35.5 | MST (L1210 [19]): 10 days | T/C (L1210 [20]): 181% | MST (L1210 [21]): 13 days | Blood urea nitrogen (Mus musculus [22]): 26 mg 100ml-1 | Body weight (Mus musculus [23]): 38.3 | T/C (L1210 [24]): 162% | T/C (L1210 [25]): 106% | MST (L1210 [26]): 10.5 days | T/C (L1210 [27]): 125% | MST (L1210 [28]): 14.5 days | T/C (L1210 [29]): 131% | Body weight (Mus musculus [30]): 39.3 | Kidney weight (Mus musculus [31]): 654

Compound: 3-amino-cytidine hydrochloridecis-DDP
MST (L1210 [10]): Toxic | MST (L1210 [32]): Toxic
